Assay results published in ChEMBL document CHEMBL1145813, “Synthesis and evaluation of 11C-labeled 6-substituted 2-arylbenzothiazoles as amyloid imaging agents” (J Med Chem, 2003).

Key:
[1] = target: Amyloid-beta precursor protein (Homo sapiens, UniProt P05067); test: Binding affinity for Amyloid beta 1-40 aggregates in competition with [N-methyl-3H] BTA-1.
[2] = Percent injected dose per gram of compound to Swiss-Webster mice brain was measured after 2 min of intravenous injection; assay type: functional, Mus musculus
In short: (§1)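 Female Swiss-Webster mice (23–35 g) received 0.37–3.7 MBq of high specific activity (>7.4 GBq/μmol) 11C-labeled derivative by lateral tail vein, in ≤0.10 mL of 93% isotonic saline/7% ethanol. Mice were killed at 2 or 30 min, and whole brain minus cerebellum was gamma-counted and decay-corrected against injectate standards. %ID/g was multiplied by body weight (kg). The 2 min/30 min ratio was taken from these values.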

[3] = Percent injected dose per gram of compound to Swiss-Webster mice brain was measured after 30 min of intravenous injection; assay type: functional, Mus musculus; in short: as §1
[4] = Ratio of percent injected dose per gram of compound to Swiss-Webster mice brain after 2 min and 30 min of intravenous injection; assay type: functional; in short: as §1
[5] = Apparent lipophilicity was determined

Sequence of Amyloid-beta precursor protein (P05067 whole entry): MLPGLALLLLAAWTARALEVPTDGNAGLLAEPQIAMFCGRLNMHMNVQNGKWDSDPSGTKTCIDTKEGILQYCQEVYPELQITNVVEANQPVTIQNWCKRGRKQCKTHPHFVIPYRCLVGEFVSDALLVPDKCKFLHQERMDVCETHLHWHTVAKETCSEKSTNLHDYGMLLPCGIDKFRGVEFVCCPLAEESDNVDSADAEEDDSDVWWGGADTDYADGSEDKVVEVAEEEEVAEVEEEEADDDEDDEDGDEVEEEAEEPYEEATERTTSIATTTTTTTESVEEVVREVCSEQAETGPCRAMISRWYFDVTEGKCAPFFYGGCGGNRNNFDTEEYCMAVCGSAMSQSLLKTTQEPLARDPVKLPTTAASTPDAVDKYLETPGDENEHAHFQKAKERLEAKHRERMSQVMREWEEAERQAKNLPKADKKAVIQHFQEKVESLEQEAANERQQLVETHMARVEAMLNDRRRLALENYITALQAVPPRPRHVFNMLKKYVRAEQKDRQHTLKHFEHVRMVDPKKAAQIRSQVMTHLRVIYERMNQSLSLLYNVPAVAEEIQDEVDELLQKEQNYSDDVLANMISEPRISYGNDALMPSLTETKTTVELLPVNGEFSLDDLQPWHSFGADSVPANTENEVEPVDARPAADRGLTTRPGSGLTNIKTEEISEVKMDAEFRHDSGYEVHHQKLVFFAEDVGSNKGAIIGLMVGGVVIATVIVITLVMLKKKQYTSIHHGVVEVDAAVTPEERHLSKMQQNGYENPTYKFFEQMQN

Structure (SMILES)	Ki [1] [nM]	ID [2] [%]	ID [3] [%]	Ratio [4]	chromatographic logD [5]
CN(C)c1ccc(-c2nc3ccccc3s2)cc1	4	0.19	0.078	2.5	3.4
CNc1ccc(-c2nc3ccc(Br)cc3s2)cc1	1.7	0.12	0.12	1	3.6
Nc1ccc(-c2nc3ccc(O)cc3s2)cc1	46				
Cc1ccc2nc(-c3ccc(N)cc3)sc2c1	9.5				2.4
CNc1ccc(-c2nc3ccc(O)cc3s2)cc1 [PITTSBURGH COMPOUND B UNLABELLED]		0.21	0.018		
COc1ccc2nc(-c3ccc(N)cc3)sc2c1	7	0.32	0.084	3.8	1.9
CN(C)c1ccc(-c2nc3ccc(C#N)cc3s2)cc1	11	0.24	0.097	2.5	3.2
CNc1ccc(-c2nc3ccccc3s2)cc1		0.43	0.057		2.7
CN(C)c1ccc(-c2nc3ccc(O)cc3s2)cc1	4.4	0.32	0.1	3	2
N#Cc1ccc2nc(-c3ccc(N)cc3)sc2c1	64				1.8
CNc1ccc(-c2nc3ccc(OC)cc3s2)cc1	4.9	0.33	0.1	3.2	2.6
Nc1ccc(-c2nc3ccc(Br)cc3s2)cc1	7.2				2.9
CN(C)c1ccc(-c2nc3ccc(Br)cc3s2)cc1	2.9	0.054	0.11	0.49	4.4
Cc1ccc2nc(-c3ccc(N(C)C)cc3)sc2c1	64	0.078	0.15	0.52	3.8
Nc1ccc(-c2nc3ccccc3s2)cc1	37				2
COc1ccc2nc(-c3ccc(N(C)C)cc3)sc2c1	1.9	0.16	0.14	1.1	3.3
CNc1ccc(-c2nc3ccc(C#N)cc3s2)cc1	8.6	0.32	0.063	5	2.5
CNc1ccc(-c2nc3ccc(C)cc3s2)cc1		0.22	0.083		3.1
